Assay results as given in ChEMBL document CHEMBL1138242, “Synthesis, crystal structure, and activity of pyrazole-based inhibitors of p38 kinase” (J Med Chem, 2007).
Calls of active or inactive are those of the source. The calls are words filed in the database; no cut-off is given here.

Columns and labels:
Rattus norvegicus [1] = experiment: Inhibition of LPS-induced TNF production in rat pretreated at 20 mg/kg, po after […] by ELISA; type: functional
Rattus norvegicus [2] = experiment: Inhibition of LPS-induced TNF production in rat pretreated at 5 mg/kg, po after […] by ELISA; type: functional
MAP kinase p38 = MAP kinase p38 (Homo sapiens, UniProt O15264+Q15759+Q16539+P53778); experiment: Inhibition of p38 MAPK activity assessed as EGFR phosphorylation; type: protein assay
Mus musculus [3] = experiment: Decrease of arthritis incidence in collagen-induced DBA/1 mouse at 30 mg/kg, po bid; type: functional, organism-based; design: dose 30 mg/kg
How it was run: (§1)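 Male DBA/1 mice; arthritis induced by subcutaneous type II chick collagen in Freund's adjuvant on days 1 and 21. Test agent given by oral gavage twice daily in Methocel/Tween, days 21-56. Weekly ip anti-TNF antibody served as comparator. Animals scored for signs of arthritis, with incidence compared with vehicle by logistic regression (p < 0.05); 8-10 mice per group.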

Mus musculus [4] = experiment: Decrease of arthritis incidence in collagen-induced DBA/1 mouse at 15 mg/kg, po bid; type: functional, organism-based; design: dose 15 mg/kg; how it was run: as §1

| SMILES | inhibition in vivo at 20 mg/kg (Rattus norvegicus [1]) [%] | inhibition in vivo at 5 mg/kg (Rattus norvegicus [2]) [%] | also measured |
| --- | --- | --- | --- |
| OC1CCCN(c2[nH]nc(-c3ccc(Cl)cc3)c2-c2ccncc2)C1 (stereo not drawn) | 75 |  |  |
| OC1CCN(c2[nH]nc(-c3ccc(Cl)cc3)c2-c2ccncc2)CC1 | 91 | 52 |  |
| CC1CN(c2[nH]nc(-c3ccc(Cl)cc3)c2-c2ccncc2)CCN1 (stereo not drawn) | 95 | 84 | IC50 (MAP kinase p38): 16 nM |
| Clc1ccc(-c2n[nH]c(N3CCC4CCCCC4C3)c2-c2ccncc2)cc1 (stereo not drawn) | 11 |  |  |
| Clc1ccc(-c2n[nH]c(N3CCCC4CCCCC43)c2-c2ccncc2)cc1 (stereo not drawn) | 33 |  |  |
| Clc1ccc(-c2n[nH]c(N3CCN4CCC[C@H]4C3)c2-c2ccncc2)cc1 | 89 |  |  |
| CN1CCN(c2[nH]nc(-c3ccc(Cl)cc3)c2-c2ccncc2)CC1 | 95 | 98 | Activity (Mus musculus [3]): Active; Activity (Mus musculus [4]): Active |
| CC1CCN(c2[nH]nc(-c3ccc(Cl)cc3)c2-c2ccncc2)CC1 | 16 |  |  |
| Clc1ccc(-c2n[nH]c(N3CCc4ccccc4C3)c2-c2ccncc2)cc1 | 12 |  |  |
| CC1CN(c2[nH]nc(-c3ccc(Cl)cc3)c2-c2ccncc2)CC(C)N1 (stereo not drawn) | 96 | 93 |  |
| CC1CC(C)CN(c2[nH]nc(-c3ccc(Cl)cc3)c2-c2ccncc2)C1 (stereo not drawn) | 53 |  |  |
